Assay results reported in ChEMBL document CHEMBL1148568, “Synthesis and biological evaluation of 3-ethylidene-1,3-dihydro-indol-2-ones as novel checkpoint 1 inhibitors” (Bioorg Med Chem Lett, 2006).

How the values were obtained:
[1] = target: T1, Serine/threonine-protein kinase Chk1 (Homo sapiens, UniProt O14757); assay: Inhibitory activity against Chk1
T1 sequence (O14757 whole entry): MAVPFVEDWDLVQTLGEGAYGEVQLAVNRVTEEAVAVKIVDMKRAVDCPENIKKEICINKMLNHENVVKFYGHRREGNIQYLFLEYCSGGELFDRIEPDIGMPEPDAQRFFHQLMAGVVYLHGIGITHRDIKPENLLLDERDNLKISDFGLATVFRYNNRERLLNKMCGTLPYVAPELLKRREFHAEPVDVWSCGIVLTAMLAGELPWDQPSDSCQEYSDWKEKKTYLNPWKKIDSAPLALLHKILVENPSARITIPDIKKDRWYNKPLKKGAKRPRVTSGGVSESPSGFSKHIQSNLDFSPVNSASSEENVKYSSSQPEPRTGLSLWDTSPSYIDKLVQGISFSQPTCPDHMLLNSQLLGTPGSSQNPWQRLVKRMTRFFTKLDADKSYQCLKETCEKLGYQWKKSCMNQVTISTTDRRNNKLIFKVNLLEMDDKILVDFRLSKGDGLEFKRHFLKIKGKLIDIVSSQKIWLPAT

[2] = target: Serine/threonine-protein kinase Chk2 (Homo sapiens, UniProt O96017); assay: Inhibitory activity against Chk2
Sequence of Serine/threonine-protein kinase Chk2 (O96017 whole entry): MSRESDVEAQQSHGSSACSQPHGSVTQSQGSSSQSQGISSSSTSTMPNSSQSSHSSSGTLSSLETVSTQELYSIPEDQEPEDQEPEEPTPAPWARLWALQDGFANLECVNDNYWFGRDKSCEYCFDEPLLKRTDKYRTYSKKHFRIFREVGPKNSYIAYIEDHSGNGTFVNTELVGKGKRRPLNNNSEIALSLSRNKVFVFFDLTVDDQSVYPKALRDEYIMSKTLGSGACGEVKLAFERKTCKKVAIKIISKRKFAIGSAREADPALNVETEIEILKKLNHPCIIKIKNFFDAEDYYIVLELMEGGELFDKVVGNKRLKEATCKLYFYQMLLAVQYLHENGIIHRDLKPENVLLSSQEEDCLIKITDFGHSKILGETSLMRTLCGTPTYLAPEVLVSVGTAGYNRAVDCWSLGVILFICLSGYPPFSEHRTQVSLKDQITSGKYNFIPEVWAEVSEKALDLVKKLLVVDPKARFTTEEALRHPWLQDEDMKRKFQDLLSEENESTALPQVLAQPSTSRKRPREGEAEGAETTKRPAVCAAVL

[3] = target: Epidermal growth factor receptor (Homo sapiens, UniProt P00533); assay: Inhibitory activity against EGFR
Sequence of Epidermal growth factor receptor (P00533 whole entry): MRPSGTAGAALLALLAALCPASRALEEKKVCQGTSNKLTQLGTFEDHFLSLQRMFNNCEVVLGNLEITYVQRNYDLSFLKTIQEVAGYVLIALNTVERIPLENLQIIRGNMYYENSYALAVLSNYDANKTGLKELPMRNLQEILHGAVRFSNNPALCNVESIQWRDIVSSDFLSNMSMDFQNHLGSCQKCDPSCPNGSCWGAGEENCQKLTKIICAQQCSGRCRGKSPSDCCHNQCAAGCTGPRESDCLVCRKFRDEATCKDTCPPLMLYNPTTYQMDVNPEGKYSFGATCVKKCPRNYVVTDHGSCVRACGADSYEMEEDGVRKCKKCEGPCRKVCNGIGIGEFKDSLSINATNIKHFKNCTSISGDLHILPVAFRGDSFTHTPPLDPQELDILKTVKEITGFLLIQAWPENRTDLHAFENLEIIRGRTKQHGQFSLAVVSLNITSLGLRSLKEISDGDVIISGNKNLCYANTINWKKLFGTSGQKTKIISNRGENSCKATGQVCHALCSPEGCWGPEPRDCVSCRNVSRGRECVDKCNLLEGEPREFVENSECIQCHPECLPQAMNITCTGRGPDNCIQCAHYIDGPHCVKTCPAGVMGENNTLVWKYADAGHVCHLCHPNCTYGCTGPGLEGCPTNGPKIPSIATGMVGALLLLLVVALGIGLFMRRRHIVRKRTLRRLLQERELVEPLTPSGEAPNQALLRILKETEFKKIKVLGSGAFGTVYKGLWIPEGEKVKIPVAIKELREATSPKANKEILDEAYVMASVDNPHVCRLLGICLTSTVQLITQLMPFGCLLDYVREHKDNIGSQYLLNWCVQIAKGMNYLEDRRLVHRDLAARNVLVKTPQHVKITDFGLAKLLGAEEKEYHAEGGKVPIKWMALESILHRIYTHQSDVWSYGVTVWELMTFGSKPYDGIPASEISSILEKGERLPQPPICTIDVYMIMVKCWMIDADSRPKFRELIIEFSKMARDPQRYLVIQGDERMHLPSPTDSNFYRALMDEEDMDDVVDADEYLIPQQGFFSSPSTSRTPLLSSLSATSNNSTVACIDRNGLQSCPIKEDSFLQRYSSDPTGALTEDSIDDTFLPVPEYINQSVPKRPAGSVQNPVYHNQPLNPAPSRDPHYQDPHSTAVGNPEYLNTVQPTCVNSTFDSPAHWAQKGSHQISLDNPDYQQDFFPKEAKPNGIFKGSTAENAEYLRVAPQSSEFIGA

[4] = target: Protein kinase C gamma type (Homo sapiens, UniProt P05129); assay: Inhibitory activity against PKC gamma
Casein kinase II = Casein kinase II (Homo sapiens, UniProt P19784+P67870+P68400); assay: Inhibitory activity against CK2; format: protein-complex assay
[5] = target: Protein kinase C delta type (Homo sapiens, UniProt Q05655); assay: Inhibitory activity against PKC delta
[6] = target: Cyclin-dependent kinase 1 (Homo sapiens, UniProt P06493); assay: Inhibitory activity against CDC2
Sequence of Cyclin-dependent kinase 1 (P06493 whole entry): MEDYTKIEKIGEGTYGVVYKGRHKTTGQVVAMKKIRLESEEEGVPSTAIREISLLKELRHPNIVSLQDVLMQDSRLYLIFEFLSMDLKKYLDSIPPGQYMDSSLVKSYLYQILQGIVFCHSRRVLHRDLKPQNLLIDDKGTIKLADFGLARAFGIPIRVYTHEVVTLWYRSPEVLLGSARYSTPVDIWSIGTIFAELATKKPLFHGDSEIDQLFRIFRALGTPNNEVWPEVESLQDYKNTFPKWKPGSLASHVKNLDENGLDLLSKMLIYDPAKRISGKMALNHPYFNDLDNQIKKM

[7] = target: MAP kinase-activated protein kinase 2 (Homo sapiens, UniProt P49137); assay: Inhibitory activity against MAPKAP2
Sequence of MAP kinase-activated protein kinase 2 (P49137 whole entry): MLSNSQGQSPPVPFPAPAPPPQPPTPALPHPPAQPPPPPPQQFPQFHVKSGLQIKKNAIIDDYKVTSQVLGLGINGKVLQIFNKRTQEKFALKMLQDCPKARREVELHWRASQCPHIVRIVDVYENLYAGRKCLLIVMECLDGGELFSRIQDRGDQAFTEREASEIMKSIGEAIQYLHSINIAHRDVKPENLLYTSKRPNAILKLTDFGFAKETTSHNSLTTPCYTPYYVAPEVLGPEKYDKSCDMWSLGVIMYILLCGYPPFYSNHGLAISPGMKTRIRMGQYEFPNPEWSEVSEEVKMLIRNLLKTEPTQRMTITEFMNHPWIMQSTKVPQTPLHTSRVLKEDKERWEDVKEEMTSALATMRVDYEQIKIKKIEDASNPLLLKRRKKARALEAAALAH

[8] = target: Proto-oncogene tyrosine-protein kinase Src (Homo sapiens, UniProt P12931); assay: Inhibitory activity against SRC
Sequence of Proto-oncogene tyrosine-protein kinase Src (P12931 2-536 limits assumed): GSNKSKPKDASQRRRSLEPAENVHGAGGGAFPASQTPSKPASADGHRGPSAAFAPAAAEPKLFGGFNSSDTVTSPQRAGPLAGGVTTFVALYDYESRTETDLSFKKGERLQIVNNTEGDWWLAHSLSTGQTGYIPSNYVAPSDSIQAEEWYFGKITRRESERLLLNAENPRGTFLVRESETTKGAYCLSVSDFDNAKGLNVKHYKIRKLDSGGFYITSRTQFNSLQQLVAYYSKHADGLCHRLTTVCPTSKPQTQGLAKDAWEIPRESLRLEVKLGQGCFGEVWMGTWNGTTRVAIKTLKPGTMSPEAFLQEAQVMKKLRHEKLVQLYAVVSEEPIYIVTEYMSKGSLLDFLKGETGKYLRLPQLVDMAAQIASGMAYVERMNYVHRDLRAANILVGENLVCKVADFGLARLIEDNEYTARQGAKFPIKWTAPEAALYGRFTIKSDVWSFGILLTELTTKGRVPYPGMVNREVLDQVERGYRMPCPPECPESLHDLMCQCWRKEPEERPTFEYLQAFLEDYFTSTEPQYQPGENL

Angiopoietin-1 receptor = Angiopoietin-1 receptor (Homo sapiens, UniProt Q02763); assay: Inhibitory activity against Tie2
Sequence of Angiopoietin-1 receptor (Q02763 whole entry): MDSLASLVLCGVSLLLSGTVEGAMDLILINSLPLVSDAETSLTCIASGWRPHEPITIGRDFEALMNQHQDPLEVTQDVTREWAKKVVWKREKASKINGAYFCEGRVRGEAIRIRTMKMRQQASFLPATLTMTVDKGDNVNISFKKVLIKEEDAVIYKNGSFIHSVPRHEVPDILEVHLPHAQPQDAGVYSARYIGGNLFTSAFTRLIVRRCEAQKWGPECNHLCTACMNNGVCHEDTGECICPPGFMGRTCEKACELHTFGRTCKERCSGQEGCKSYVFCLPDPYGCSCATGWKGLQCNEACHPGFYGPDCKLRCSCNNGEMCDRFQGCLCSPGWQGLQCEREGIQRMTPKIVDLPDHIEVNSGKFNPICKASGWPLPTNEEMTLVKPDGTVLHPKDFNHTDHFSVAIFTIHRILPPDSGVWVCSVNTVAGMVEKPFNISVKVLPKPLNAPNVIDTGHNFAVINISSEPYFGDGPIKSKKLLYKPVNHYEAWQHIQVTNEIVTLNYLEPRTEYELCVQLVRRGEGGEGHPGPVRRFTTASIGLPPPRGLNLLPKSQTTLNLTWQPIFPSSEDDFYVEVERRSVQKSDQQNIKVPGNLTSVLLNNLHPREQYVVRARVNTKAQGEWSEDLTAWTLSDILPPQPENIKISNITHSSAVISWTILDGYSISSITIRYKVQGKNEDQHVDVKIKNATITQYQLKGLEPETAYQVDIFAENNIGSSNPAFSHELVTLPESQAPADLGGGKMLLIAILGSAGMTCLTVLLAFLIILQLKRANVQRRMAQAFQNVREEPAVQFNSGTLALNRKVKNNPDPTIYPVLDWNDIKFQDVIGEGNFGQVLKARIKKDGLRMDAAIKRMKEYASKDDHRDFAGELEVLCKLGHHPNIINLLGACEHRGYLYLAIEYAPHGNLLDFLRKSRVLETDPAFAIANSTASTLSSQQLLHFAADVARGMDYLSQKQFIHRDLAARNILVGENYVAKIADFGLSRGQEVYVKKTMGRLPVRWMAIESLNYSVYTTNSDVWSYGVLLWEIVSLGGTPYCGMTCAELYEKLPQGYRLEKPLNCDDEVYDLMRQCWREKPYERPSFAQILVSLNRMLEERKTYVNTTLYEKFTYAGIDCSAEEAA

[9] = target: T2, Serine/threonine-protein kinase Sgk1 (Homo sapiens, UniProt O00141); assay: Inhibitory activity against SGK
T2 sequence (O00141 whole entry): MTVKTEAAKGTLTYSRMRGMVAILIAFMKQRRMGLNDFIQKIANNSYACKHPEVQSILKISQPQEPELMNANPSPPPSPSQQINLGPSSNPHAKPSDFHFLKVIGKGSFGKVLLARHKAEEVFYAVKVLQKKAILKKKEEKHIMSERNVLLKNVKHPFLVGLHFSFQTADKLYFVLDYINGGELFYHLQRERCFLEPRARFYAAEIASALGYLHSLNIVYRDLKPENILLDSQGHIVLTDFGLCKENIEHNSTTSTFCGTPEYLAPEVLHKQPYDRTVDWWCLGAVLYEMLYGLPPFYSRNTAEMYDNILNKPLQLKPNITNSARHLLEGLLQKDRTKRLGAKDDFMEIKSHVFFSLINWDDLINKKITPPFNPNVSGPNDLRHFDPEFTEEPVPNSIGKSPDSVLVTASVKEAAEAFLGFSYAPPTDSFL

HeLa [10] = assay: Antiproliferative activity against human HeLa cells by MTS assay in the presence of doxorubicin; format: functional, cell-based
HeLa [11] = assay: Antiproliferative activity against human HeLa cells by MTS assay; format: functional, cell-based
Method in brief: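 p53-deficient human cervical cancer HeLa cells were treated with the test compound alone over varying concentrations. Proliferation was read out by MTS, and the antiproliferative EC50 was determined.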

COc1cc(-c2ccc3c(c2)/C(=C/c2c[nH]c4c(C)cccc24)C(=O)N3)ccc1O
IC50 [1]: 3.46 µM

COc1cc(-c2ccc3c(c2)/C(=C/c2cccc(OC)c2OC)C(=O)N3)ccc1O
IC50 [1]: > 50 µM

COc1cc(-c2ccc3c(c2)/C(=C/c2c[nH]c4ccccc24)C(=O)N3)ccc1O
IC50 [1]: > 50 µM

COc1cc(-c2ccc3c(c2)NC(=O)/C3=C\c2[nH]c(C)c(CN(C)C)c2C(C)C)ccc1O
IC50 [1]: 1.28 µM

COc1cc(-c2ccc3c(c2)NC(=O)/C3=C\c2cc[nH]c2)cc(OC)c1OC
IC50 [1]: > 10 µM

COc1cc(-c2ccc3c(c2)NC(=O)/C3=C\c2[nH]c(C)c(CCO)c2C)ccc1O
IC50 [1]: 0.047 µM

Nc1ccc(-c2ccc3c(c2)NC(=O)/C3=C\c2cc[nH]c2)cc1
IC50 [1]: 1.03 µM

COc1cc(-c2ccc3c(c2)NC(=O)/C3=C\c2ccc[nH]2)ccc1O
IC50 [2]: 21.7 µM | IC50 [3]: > 50 µM | IC50 [4]: > 50 µM | IC50 (Casein kinase II): > 50 µM | IC50 [5]: > 50 µM | IC50 [6]: > 50 µM | IC50 [7]: > 50 µM | IC50 [8]: > 50 µM | IC50 (Angiopoietin-1 receptor): > 50 µM | IC50 [9]: > 50 µM

COc1cc(-c2ccc3c(c2)NC(=O)/C3=C\c2c[nH]c3nc(C#N)ccc23)ccc1O
IC50 [1]: 0.445 µM

COc1cc(-c2ccc3c(c2)NC(=O)/C3=C\C2CCCN2)ccc1O (stereo unspecified)
IC50 [1]: 3.97 µM

COc1cc(-c2ccc3c(c2)NC(=O)/C3=C\c2[nH]c(C)cc2C)ccc1O
IC50 [1]: 0.12 µM

COc1cc(O)ccc1-c1ccc2c(c1)NC(=O)/C2=C\c1cc[nH]c1
IC50 [1]: 0.01 µM

Cc1ccc(-c2ccc3c(c2)NC(=O)/C3=C\c2cc[nH]c2)cc1
IC50 [1]: > 10 µM

COc1cc(-c2ccc3c(c2)NC(=O)/C3=C\c2ncc[nH]2)ccc1O
IC50 [2]: 14.6 µM | IC50 [3]: > 50 µM | IC50 [4]: > 50 µM | IC50 [5]: > 50 µM | IC50 [6]: 0.251 µM | IC50 [8]: > 50 µM | IC50 (Angiopoietin-1 receptor): 23.3 µM | IC50 [9]: 1.5 µM | IC50 [1]: 0.018 µM

COc1cc(-c2ccc3c(c2)NC(=O)/C3=C\c2cc[nH]c2)ccc1O
IC50 [1]: 0.025 µM

COc1cc(-c2ccc3c(c2)NC(=O)/C3=C\c2c[nH]c3ccccc23)ccc1O
IC50 [1]: 0.092 µM

O=C1Nc2cc(-c3ccc(F)c(F)c3)ccc2/C1=C/c1cc[nH]c1
IC50 [1]: > 10 µM

O=C1Nc2cc(-c3ccc(OC(F)(F)F)cc3)ccc2/C1=C/c1cc[nH]c1
IC50 [1]: > 10 µM

COc1cc(-c2ccc3c(c2)/C(=C/c2ccc[nH]2)C(=O)N3)ccc1O
IC50 [1]: 2.84 µM

COc1cc(-c2ccc3c(c2)NC(=O)/C3=C\c2c[nH]c3ncccc23)ccc1O
IC50 [2]: 22.7 µM | EC50 (HeLa [10]): 0.18 µM | IC50 (Casein kinase II): 41.7 µM | EC50 (HeLa [11]): 0.01 µM | IC50 [6]: 0.454 µM | IC50 [7]: > 50 µM | IC50 [8]: 2.38 µM | IC50 [9]: > 50 µM | IC50 [1]: 0.004 µM

O=C1Nc2cc(-c3ccc(O)cc3)ccc2/C1=C/c1cc[nH]c1
IC50 [1]: 0.029 µM

COc1cc(-c2ccc3c(c2)NC(=O)/C3=C\c2cccc(OC)c2OC)ccc1O
IC50 [1]: > 50 µM

COC(=O)CCc1c(C)[nH]c(/C=C2\C(=O)Nc3cc(-c4ccc(O)c(OC)c4)ccc32)c1C
IC50 [1]: 0.075 µM

COc1cc(-c2ccc3c(c2)NC(=O)/C3=C\c2c[nH]c3c(C)cccc23)ccc1O
IC50 [1]: 1.31 µM

COc1cc(-c2ccc3c(c2)NC(=O)/C3=C\c2[nH]c(C)cc2C(C)C)ccc1O
IC50 [1]: 3.46 µM

COc1cc(-c2ccc3c(c2)NC(=O)/C3=C\c2[nH]c(C)cc2-c2ccccc2)ccc1O
IC50 [1]: > 10 µM
